Sampled rows, rich in hits. Any-hit rate of the full collection: about 4.5%.
OX1R antag-1 – human HCRTR1 antagonism. O43613. CHO/OX1R cells, Fluo-8 calcium fluorescence, orexin A. inhibition, % at 5 µM. hit rate 0.43% among 330,000. AID 434989;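 active = inhibition above its plate's threshold, mean inhibition of all tested compounds on the plate plus 3 SD, cut at about 37% in these data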;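 also: 0% = orexin A challenge wells and 100% = SB-334867-A antagonist wells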
Target sequence (O43613 whole entry, looked up): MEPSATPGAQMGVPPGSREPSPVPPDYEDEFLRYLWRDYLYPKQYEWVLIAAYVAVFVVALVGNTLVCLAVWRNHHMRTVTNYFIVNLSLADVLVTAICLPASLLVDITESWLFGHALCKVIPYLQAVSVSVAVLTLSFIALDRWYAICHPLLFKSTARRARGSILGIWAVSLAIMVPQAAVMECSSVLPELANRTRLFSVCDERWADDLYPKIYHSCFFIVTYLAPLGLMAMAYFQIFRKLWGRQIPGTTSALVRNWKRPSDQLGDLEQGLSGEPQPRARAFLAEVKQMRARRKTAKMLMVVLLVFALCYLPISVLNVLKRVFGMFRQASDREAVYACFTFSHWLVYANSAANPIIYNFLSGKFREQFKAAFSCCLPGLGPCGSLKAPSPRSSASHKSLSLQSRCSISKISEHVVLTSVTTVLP
CHO parental Ca – counter-screen: ATP calcium response change in parental CHO cells. AID 463079. hit rate 0.63% among 330,000. inhibition, % at 5.6 µM. parental CHO-K1, ATP-induced calcium, Fluo-8 fluorescence;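 active = inhibition above that plate's mean sample inhibition plus 3 SD, cut at about 26% in these data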;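 also: 0% = ATP-challenged DMSO wells and 100% = DMSO wells without ATP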
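Test system: untransfected parental CHO cell line; also added: ATP stimulus; dosing: 5.6 µM, single dose; signal: calcium-sensitive Fluo-8 fluorescence; measure: percent inhibition of ATP-evoked calcium rise, normalized to controls; benchmarks: low control ATP plus DMSO, high control DMSO only; replication: one well per compound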
TAAR1 agonist – human TAAR1 agonism; CHO RD-HGA16 TAAR1, Fluo-8 calcium fluorescence; vehicle wells 0%, saturating PEA agonist 100%; Q96RJ0; hit rate 0.99% among 360,000; activation, % at 3 µM; AID 624467;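 active = activation above the mean activation of all test compounds in the run plus 3 SD, cut at about 38% in these data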
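System: CHO RD-HGA16 cells carrying human TAAR1 plus Gα16; Incubation: 17-24 h seeding, 75 min 37 °C dye, 30 min RT; Measured by: Fluo-8 fluorescence, 5 s baseline then 140 s kinetic read; Control set: DMSO and PEA EC100; Replication: single well for each compound.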
TAAR1 antagonist – antagonists of human TAAR1; AID 624466; Q96RJ0; inhibition, % at 3 µM; CHO RD-HGA16 TAAR1, Fluo-8 calcium fluorescence, antagonist; hit rate 1.5% among 360,000;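 active = inhibition above a per-plate cutoff, the mean inhibition of test compounds on that plate plus 3 SD, cut at about 49% in these data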;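 also: 0% = DMSO plus EC80 beta-PEA response and 100% = DMSO alone without agonist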
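Test system – hTAAR1-expressing CHO RD-HGA16 cells, Gα16-coupled · Also added – β-PEA at EC80 concentration, post-compound challenge · Compound – 3 µM, single point · Incubation – dye loading 75 min at 37 °C, then 30 min room temperature · Measured by – Fluo-8 intracellular calcium dye fluorescence, real-time kinetic reads · Benchmarks – vehicle and agonist controls · Replicates – singlicate, one well per test compound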
GPR7 antag – antagonists of human GPR7 (neuropeptides B/W receptor 1). P48145. GPR7-expressing cells, fluorescence antagonist assay. inhibition, % at 4.4 µM. hit rate 1.1% among 290,000. AID 1861; in the data active = inhibition above about 16%, passing the limit was not always enough;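 also: cells stimulated with the agonist NPW; 0% = agonist with vehicle and 100% = vehicle without agonist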
Target sequence (P48145 whole entry, looked up): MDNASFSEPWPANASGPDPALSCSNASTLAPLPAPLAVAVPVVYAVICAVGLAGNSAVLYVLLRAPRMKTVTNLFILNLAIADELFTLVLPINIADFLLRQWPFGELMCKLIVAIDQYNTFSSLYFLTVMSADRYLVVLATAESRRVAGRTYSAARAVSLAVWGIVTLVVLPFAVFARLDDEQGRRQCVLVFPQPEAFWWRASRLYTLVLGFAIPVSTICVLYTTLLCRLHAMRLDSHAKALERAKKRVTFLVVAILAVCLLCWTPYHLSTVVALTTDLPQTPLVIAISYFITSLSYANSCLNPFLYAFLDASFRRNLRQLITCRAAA
OX1R antag-2 – antagonists of human orexin 1 receptor (OX1R). O43613. OX1R-expressing cells, FRET antagonist read-out. inhibition, % at 6.6 µM. hit rate 1.8% among 330,000. AID 485270; in the data active = inhibition mostly above about 38%, no sharp cut-off; inactive = mostly below about 40%;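 also: 0% = agonist challenge alone and 100% = reference antagonist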
OX1R Fluo8 conf – confirmation of human orexin 1 receptor antagonists | shares compounds with OX1R antag-1 | CHO/OX1R cells, orexin A calcium Fluo-8 fluorescence | inhibition, % at 5 µM | hit rate 38% among 1,100; in the data active = inhibition above about 29%;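 also: 0% = agonist challenge alone and 100% = reference antagonist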
CHO Ca counter – counter-screen: parental CHO calcium response change, triplicate. shares compounds with OX1R antag-1. parental CHO-K1, ATP-induced calcium, Fluo-8 fluorescence. inhibition, % at 5.6 µM. hit rate 9.3% among 1,100;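 active = inhibition above a per-plate limit, the mean inhibition of that plate's test compounds plus 3 SD, cut at about 25% in these data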;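 also: 0% = ATP challenge with DMSO and 100% = DMSO without ATP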
OX1R HTRF confirm – OX1R (human) antagonism, HTRF confirmed; shares compounds with OX1R antag-2; OX1R-expressing cells, HTRF antagonist assay; inhibition, % at 6.6 µM; hit rate 49% among 1,800; AID 492964; in the data active = inhibition above about 55%;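 also: CHO cells expressing OX1R stimulated with orexin A at about EC80; 0% = agonist challenge alone and 100% = reference antagonist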
CHO-K1 HTRF cnt – signal in parental CHO-K1 cells, OX1R antagonist counter-screen. AID 493232. shares compounds with OX1R antag-2. HTRF counterscreen. inhibition, % at 6.6 µM. hit rate 48% among 1,800; in the data active = inhibition above about 17%;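 also: 0% = agonist challenge with vehicle and 100% = vehicle alone without agonist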
TAAR1 ag conf – confirmation of human TAAR1 agonists; shares compounds with TAAR1 agonist; CHO RD-HGA16 TAAR1, Fluo-8 calcium fluorescence; scaled: DMSO 0%, maximal phenethylamine 100%; activation, % at 3 µM; hit rate 82% among 2,400;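 active = activation above a cutoff set at the run's mean compound activation plus 3 SD, cut at about 39% in these data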
Ga16 ag counter – nonselective agonism, TAAR1 counter-screen. shares compounds with TAAR1 agonist. CHO-Ga16 parental, Fluo-8 calcium fluorescence; normalized to maximal ATP response, DMSO zero. activation, % at 3 µM. hit rate 50% among 2,400. AID 651787;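 active = activation above the run cutoff, the mean activation over all tested wells plus 3 SD, cut at about 12% in these data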;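 also: 0% = DMSO wells and 100% = maximal ATP response on the peak over basal ratio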
TAAR1 desensitize – human TAAR1 agonist that also desensitizes the receptor; shares compounds with TAAR1 agonist; CHO RD-HGA16 hTAAR1, Fluo-8 calcium, beta-PEA response inhibition; inhibition, % at 3 µM; hit rate 46% among 2,400;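 active = inhibition above the run cutoff, the mean inhibition of all test compounds plus 3 SD, cut at about 49% in these data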;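 also: beta-PEA stimulus applied at its EC80; loss of beta-PEA calcium signal after compound pretreatment read as receptor desensitization; 0% = DMSO with beta-PEA at EC80 and 100% = DMSO alone without agonist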
Ga16 antag count – counter-screen for TAAR1 agonists: nonselective Ga16 antagonists. CHO-Ga16 ATP-induced calcium, Fluo-8 fluorescence. hit rate 39% among 2,400. shares compounds with TAAR1 agonist. inhibition, % at 3 µM;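 active = inhibition above the plate's mean compound inhibition plus 3 SD, computed per plate, cut at about 22% in these data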;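 also: 0% = EC80 ATP with DMSO and 100% = DMSO wells without ATP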
* = called active by the depositor; x = no result shown.

SMILES	OX1R antag-1	CHO parental Ca	TAAR1 agonist	TAAR1 antagonist	GPR7 antag	OX1R antag-2	OX1R HTRF confirm	CHO-K1 HTRF cnt	others
COc1ccc(CC(=O)N[C@@H](CCSC)C(=O)N2CCC3(CC2)NCCc2[nH]cnc23)cc1	-11.9	-3.2	0.2	-14.3	-9.4	1.9	x	x
COc1ccc(CNCc2cc(Cl)ccc2O)cc1	-5.0	-9.6	34.2	13.3	x	32.8	x	x
CCCCCCCC#Cc1ccccc1/C=N/S(=O)c1ccc(C)cc1 (stereo not drawn)	-20.2	-10.0	x	x	-10.2	5.0	x	x
O=C(NCc1ccc(F)cc1)c1cnc(-c2ccccn2)nc1C(F)(F)F	-21.0	-0.1	5.3	-5.6	-3.4	13.7	x	x
CNc1oc(-c2cccc3ccccc23)nc1C#N	91.5*	-15.4	-1.6	14.0	-3.6	89.8*	94.5*	5.4	OX1R Fluo8 conf=67.5*;CHO Ca counter=-1.7
C/C(=N/NC(=O)c1ccncc1)c1cc2ccc(O)cc2oc1=O	30.3	23.2	89.8*	18.6	-3.3	48.6	x	x	OX1R Fluo8 conf=66.5*;CHO Ca counter=54.4*;TAAR1 ag conf=134.0*;Ga16 ag counter=152.7*;TAAR1 desensitize=5.7;Ga16 antag count=10.9
Cc1nn2c3ccccc3nc2c2ccccc12	25.0	-11.3	2.0	-1.2	-8.8	87.7*	82.8*	-12.1
c1ccc2c(c1)oc1c(NCc3ccc4c(c3)OCO4)ncnc12	28.9	18.6	x	x	2.5	88.5*	81.8*	4.0
COc1cccc(CNC(=O)[C@H]2CCCN2C(=O)[C@H]2CCCN2S(=O)(=O)c2cccc(C)c2)c1	x	x	-0.7	3.2	x	x	x	x
O=C(NC1CCCCC1)C1CC(=O)N(c2cccc([N+](=O)[O-])c2)C1 (stereo not drawn)	0.6	9.6	5.8	-4.6	-10.1	87.6*	34.9	7.0
CC(C(=O)O)n1cc(C#N)c(=O)[nH]c1=O (stereo not drawn)	x	x	0.7	1.9	x	x	x	x
O=C(CCCN1C(=O)C2CCCCN2C1=O)N1CCN(c2ccc([N+](=O)[O-])cc2)CC1 (stereo not drawn)	-10.6	-5.9	4.0	7.7	-11.7	79.0*	27.2	24.8*
O=C(c1nn2c(C(F)(F)F)cc(-c3ccccc3)nc2c1Cl)N1CCN2CCCC2C1 (stereo not drawn)	x	x	-2.1	-12.1	-13.5	x	x	x
Cc1ccc2cc3c(N)c(C(=O)N4CCOCC4)sc3nc2c1	-32.0	-17.9	6.6	7.8	-15.9	34.4	x	x
CC(C)(C)OC(=O)N1CCN(Cc2ccc(F)c(B(O)O)c2)CC1	x	x	1.3	-6.9	x	x	x	x
COc1ccc(C(=O)Oc2ccc3ccc(=O)oc3c2)cc1	1.2	-0.7	5.7	-4.4	15.6	9.4	x	x
CN1C(=O)/C(=C2/C=Cc3ccccc3N2CCCS(=O)(=O)O)SC1=S	3.0	-3.5	16.4	-12.7	2.7	100.0*	58.8*	96.7*
CCC(=O)c1ccc(OC(=O)c2ccc(Br)o2)cc1	40.4	24.6	123.3*	83.7*	-6.8	-10.0	x	x	OX1R Fluo8 conf=37.8*;CHO Ca counter=38.9*;TAAR1 ag conf=76.0*;Ga16 ag counter=71.0*;TAAR1 desensitize=63.5*;Ga16 antag count=50.8*
O=C(O)CN1C(=O)/C(=C/c2cccc(Cl)c2)Oc2ccccc21	32.1	-8.2	1.8	-20.6	-9.2	77.4*	66.2*	10.8	OX1R Fluo8 conf=13.4;CHO Ca counter=-2.7
Cn1c(SCC(=O)N/N=C/c2ccc([N+](=O)[O-])s2)nnc1-c1ccccc1	-6.1	-15.0	0.2	-3.9	-12.8	86.7*	36.5	51.8*
Cc1cnc(NC(=O)c2cc3c(C)nn(-c4ccccc4)c3s2)s1	76.7*	-26.8	3.7	8.8	7.7	55.8*	92.5*	11.7	OX1R Fluo8 conf=72.8*;CHO Ca counter=-7.9
CCOC(=O)C1=CCN(S(=O)(=O)c2ccc(Cl)cc2)C1c1ccc(Cl)c(Cl)c1 (stereo not drawn)	x	x	2.7	12.2	x	x	x	x
NS(=O)(=O)c1cccc(NC(=O)c2cc(=O)c3ccccc3o2)c1	2.2	1.1	2.5	-28.7	4.8	20.5	x	x
O=[N+]([O-])c1ccc(Oc2ccc(-c3nnco3)cc2)c(Cl)c1	-6.8	0.7	-1.4	12.7	6.7	44.5	x	x
Cc1cc(OCc2cc(C(=O)N3CCN(C)C(=O)[C@@H]3C)no2)cc(C)c1Cl	43.2*	25.2	15.2	28.2	-6.0	22.8	x	x	OX1R Fluo8 conf=16.5;CHO Ca counter=28.5*
SMILES	OX1R antag-1	CHO parental Ca	TAAR1 agonist	TAAR1 antagonist	GPR7 antag	OX1R antag-2	OX1R HTRF confirm	CHO-K1 HTRF cnt	others
S=c1[nH]nc(-c2cc(-c3ccccc3)n[nH]2)n1/N=C/c1cccs1	53.2*	-9.2	-0.1	-17.2	-11.6	88.3*	61.9*	4.3	OX1R Fluo8 conf=26.9;CHO Ca counter=3.0
O=c1c2ccccc2oc2c1ccc1ccccc12	55.5*	-35.1	x	x	x	89.8*	67.6*	-6.3	OX1R Fluo8 conf=23.4;CHO Ca counter=-21.2
Cc1cc[n+](C2=C([O-])c3ccccc3C(=O)/C2=N\S(=O)(=O)c2cccs2)cc1C	-17.0	-12.8	3.5	-16.5	2.6	106.2*	30.0	24.7*
CC(NC(=O)c1ccc(N(C)C)cc1)C1CC2CCC1C2 (stereo not drawn)	x	x	17.1	-5.2	-0.2	x	x	x
Cc1cc2nc(-c3cccnc3SCC(=O)NCc3ccco3)[nH]c2cc1C	26.2	-13.9	2.5	-0.7	7.2	13.5	x	x	OX1R Fluo8 conf=-3.0;CHO Ca counter=-3.2
Cc1noc(/C=C/c2cccnc2)c1[N+](=O)[O-]	-14.5	1.9	-1.0	-16.7	2.1	79.3*	68.1*	83.6*
Nc1ccc(-c2nc3ccc(-c4nc5ccccc5o4)cc3[nH]2)cc1	37.8	7.6	14.6	36.5	-5.7	56.9	x	x	OX1R Fluo8 conf=12.3;CHO Ca counter=-7.2
Cc1cc(C)c2c(N)c(C(=O)N/N=C/c3cccs3)sc2n1	53.1*	0.8	0.6	-24.4	-7.0	84.7*	95.4*	6.8	OX1R Fluo8 conf=-1.9;CHO Ca counter=-9.5
O=C(c1ccc2ccccc2c1)C1CCCN(S(=O)(=O)c2cccnc2)C1 (stereo not drawn)	35.2	9.8	6.9	24.8	3.7	30.4	x	x	OX1R Fluo8 conf=6.4;CHO Ca counter=-0.4
